Experimental findings from ChEMBL document CHEMBL3596101, “The Mechanism of Ca(2+) Movement in the Involvement of Baicalein-Induced Cytotoxicity in ZR-75-1 Human Breast Cancer Cells” (J Nat Prod, 2015) are described below.

For assay [1], the system named is ZR-75-1. Briefly: Induction of reactive oxygen species production in human ZR-75-1 cells at 20 uM after 24 hrs by DCFH-DA probe-based flow cytometric analysis (reference value: 3.623%). Type of assay: functional. An outline of the steps: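 ZR-75-1 cells treated with 20–40 μM compound for 24 h, with 5 μM BAPTA-AM added first where indicated. Cells suspended at 1 × 10^6/mL, loaded with 10 μM DCFH-DA for 30 min at 37 °C. DCF read by flow cytometry (488 nm excitation, 530/30 nm filter, 10000 cells). % H2O2-positive (M1) after subtracting the baseline without probe. Three experiments.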
On the technique in general: A flow cytometer gives signals particle by particle.

Assay [2] concerns ZR-75-1. Briefly: Induction of apoptosis in human ZR-75-1 cells assessed as late apoptotic cells at 40 uM after 24 hrs by annexin V-FITC/propidium iodide staining-based flow cytometric analysis (reference value: 2.53%). Type of assay: functional. An outline of the steps: (§1)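 ZR-75-1 cells exposed to 20–40 μM compound for 24 h, with 5 μM BAPTA-AM or NAC added first where indicated. Cells stained with Alexa Fluor 488 annexin V/PI for 15 min, at least 20000 cells analysed by flow cytometry (488 nm excitation, 530/575 nm filters). Early = annexin V+/PI−, late = annexin V+/PI+. Three independent biological replicates.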

For assay [3], the system named is ZR-75-1. Briefly: Induction of apoptosis in human ZR-75-1 cells at 20 to 40 uM preincubated for 24 hrs followed by antioxidant N-Acetylcysteine addition by annexin V-FITC/propidium iodide staining-based flow cytometric analysis. Type of assay: functional, cell-based. The method in brief: as §1
In assay [4] the test system is ZR-75-1. Briefly: Induction of apoptosis in human ZR-75-1 cells assessed as activation of caspase-3 at 20 to 40 uM preincubated for 24 hrs followed by Ca2+ chelator BAPTA-AM addition by Western immunoblot analysis. Type of assay: functional, cell-based. An outline of the steps: (§2)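 Confluent ZR-75-1 cells (3 × 10^6/dish) treated with 20, 30 or 40 μM compound for 24 h. Where used, 5 μM BAPTA-AM or 5 μM NAC was added before the compound. About 50 μg lysate protein run on 10% SDS-PAGE, transferred to PVDF, probed for cleaved caspase-9/-3 and β-actin, chemiluminescence. Densitometry normalized to β-actin. Three experiments.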
(A western blot detects proteins with antibodies after separation by electrophoresis.)

Assay [5] concerns ZR-75-1. Kind of assay: Increase in intracellular Ca2+ level in human ZR-75-1 cells at 40 uM treated for 90 secs post PLC inhibitor U73122 and ATP addition by fura-2-AM dye-based spectrofluorophotometric analysis in presence of Ca2+ free medium. Type of assay: functional, cell-based. The method in brief:
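Performed in Ca2+-free medium with fura-2-loaded ZR-75-1 cells. Response expressed relative to 40 μM compound alone (100%). Three experiments.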

Assay [6] concerns ZR-75-1. Kind of assay: Increase in intracellular Ca2+ level in human ZR-75-1 cells treated for 25 secs by fura-2-AM dye-based spectrofluorophotometric analysis in presence of Ca2+ containing medium. Type of assay: functional, cell-based. The method in brief:
(§3)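 Fura-2-loaded ZR-75-1 cells (0.5 million per 1 mL, stirred, 25 °C) in Ca2+-containing or Ca2+-free medium. Compound added at 25 s. 340/380 nm excitation, 510 nm emission at 1 s intervals, calibrated to nM. Concentration-response from baseline-subtracted area under curve (25–250 s) as % of 50 μM response in Ca2+ medium. EC50 from Hill fit. Three experiments.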

The test system of assay [7] is ZR-75-1. Briefly: Increase in intracellular Ca2+ level in human ZR-75-1 cells at 40 uM measured every 150 secs by fura-2-AM dye-based spectrofluorophotometric analysis in presence of Ca2+ containing medium with PKC inhibitor GF109203X. Type of assay: functional, cell-based. The method in brief:
(§4)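 In Ca2+-containing medium (2 mM CaCl2), 2-APB (30 μM) or GF109203X (2 μM) was added 1 min before 40 μM compound to fura-2-loaded ZR-75-1 cells at 25 °C. Response = net area under curve over a 150 s interval, as % of compound alone. Mean ± SEM, n=3.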

Assay [8] has as its system ZR-75-1. Kind of assay: Induction of apoptosis in human ZR-75-1 cells assessed as activation of caspase-9 at 20 to 40 uM preincubated for 24 hrs followed by Ca2+ chelator BAPTA-AM addition by Western immunoblot analysis. Type of assay: functional, cell-based. The method in brief:
as §2

Assay [9] deals with ZR-75-1. Briefly: Increase in intracellular Ca2+ level in human ZR-75-1 cells at 40 uM measured every 150 secs by fura-2-AM dye-based spectrofluorophotometric analysis in presence of Ca2+ containing medium with store-operated Ca2+ channel blocker 2-APB. Type of assay: functional, cell-based. The method in brief:
as §4

Assay [10] concerns ZR-75-1. Kind of assay: Induction of apoptosis in human ZR-75-1 cells at 20 to 40 uM after 24 hrs by annexin V-FITC/propidium iodide staining-based flow cytometric analysis in presence of Ca2+ chelator BAPTA-AM. Type of assay: functional, cell-based. The method in brief:
as §1

The subject of assay [11] is ZR-75-1. Kind of assay: Cytotoxicity against human ZR-75-1 cells assessed as induction cell death at 20 to 50 uM after 24 hrs by WST-1 assay in presence of Ca2+ containing medium with Ca2+ chelator BAPTA-AM. Type of assay: functional, cell-based. An outline of the steps: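 WST-1 assay on ZR-75-1 cells seeded at 10000 cells/well, exposed to 0–50 μM compound for 24 h. Where used, 5 μM BAPTA-AM was given for 1 h beforehand, then cells were washed with Ca2+-containing medium. WST-1 incubation 30 min, A450 read. Viability expressed as % of compound-free control. Six wells per treatment, three separate experiments.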
On the technique in general: Formazan colour is commonly taken as a measure of viable cells.

For assay [12], the system named is ZR-75-1. Kind of assay: Induction of luminal endoplasmic reticulum Ca2+ increases in human ZR-75-1 cells assessed as ratio of Ca2+ level at 40 uM by Mag-fura-2 dye-based fluorescence assay (reference value: 0.67 +/- 0.02). Type of assay: functional. The method in brief:
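ZR-75-1 cells loaded with 2 μM Mag-fura-2-AM for 45 min at 37 °C, permeabilized 2 min with […] digitonin in high-K+ intracellular buffer (pH 7.2). Perfused with 0.2 mM Mg-ATP, free Ca2+ clamped at 170 nM. Ratio calibrated with ionomycin plus Ca2+ or EGTA, Kd 53 μM. Control versus 40 μM compound.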

For assay [13], the system named is ZR-75-1. Kind of assay: Induction of Ca2+ influx in human ZR-75-1 cells at 40 uM by measuring Mn2+ quenching of fura-2-AM for 200 secs by spectrofluorophotometric analysis in presence of Ca2+ containing medium. Type of assay: functional, cell-based. An outline of the steps:
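Mn2+ quench assay: 50 μM MnCl2 added to fura-2-loaded ZR-75-1 cells in Ca2+-containing medium 1 min before recording. Excitation 360 nm (Ca2+-insensitive), emission 510 nm, 1 s intervals, 25 °C. Compound (40 μM) added during the trace, recorded up to 200 s. Arbitrary units, three experiments.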

Assay [14] has as its system ZR-75-1. Briefly: Increase in intracellular Ca2+ level in human ZR-75-1 cells at 40 uM by fura-2-AM dye-based spectrofluorophotometric analysis in presence of Ca2+ containing medium with Ca2+ chelator BAPTA-AM. Type of assay: functional, cell-based. An outline of the steps:
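Fura-2-loaded ZR-75-1 cells treated with 5 μM BAPTA-AM, then 40 μM compound in Ca2+-containing medium (2 mM CaCl2, pH 7.4). Ratio fluorescence 340/380 nm excitation, 510 nm emission, 25 °C cuvette.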

Assay [15] deals with ZR-75-1. Kind of assay: Increase in intracellular Ca2+ level in human ZR-75-1 cells treated for 25 secs by fura-2-AM dye-based spectrofluorophotometric analysis in presence of Ca2+-free medium. Type of assay: functional, cell-based. The method in brief:
as §3

Molecules are shown by their SMILES. Active and inactive are the calls of the source. No cut-off for these calls is given here.

For `O=c1cc(-c2ccccc2)oc2cc(O)c(O)c(O)c12` [BAICALEIN], the Activity with ZR-75-1 [1] is 22.707%; in the assay with ZR-75-1 [2], 6.32%; with ZR-75-1 [6], “Dose-dependent effect”. Moreover, the outcome with ZR-75-1 [3], in the assay with ZR-75-1 [4], in the assay on ZR-75-1 [5], with ZR-75-1 [7], in the assay on ZR-75-1 [8] and with ZR-75-1 [9] was inactive. Besides, the result with ZR-75-1 [10], in the assay on ZR-75-1 [11] and in the assay with ZR-75-1 [14] was inactive. For the same compound, the results for the EC50 in the assay on ZR-75-1 [6] and in the assay with ZR-75-1 [15] were 25 µM and 35 µM, respectively. Besides, the Ratio in the assay with ZR-75-1 [12] is given as 0.875. In the assay with ZR-75-1 [13], the result was Active.
